# Test results reported in ChEMBL document CHEMBL2057102, “Aminothienopyridazine inhibitors of tau aggregation: evaluation of structure-activity relationship leads to selection of candidates with desirable in vivo properties” (Bioorg Med Chem, 2012).
# pIC50: −log10 of the molar value.
# How the values were obtained:
# Mus musculus [1] = assay: Toxicity in B6C3F1 mouse assessed as change in neutrophil count at 50 mg/kg, po administered in water qd for 1 month; format: organism-based; parameters: dose 50 mg/kg, route oral; settings: in vivo
# In short: (§1)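 Female B6C3F1 mice, 2 months old (n = 5 per group), dosed for 1 month via drinking water containing 3% PEG400 and 0.5% methylcellulose. Dose equivalent 50 mg/kg/day, assuming about 5 ml water per mouse per day. Vehicle controls were included and water intake was monitored. At the end, body weight was taken, then perfusion, organ weights (heart, liver, kidney, spleen, brain) and complete blood counts.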
# Homo sapiens [2] = organism: Homo sapiens; assay: Inhibition of heparin-induced alexa red-labelled tau K18PL mutant aggregation after 6 hrs by thioflavin-T fluorescence assay relative to control
# In short: (§2)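 Heparin-induced fibrillization of tau K18 fragment (residues 244–369) carrying P301L, with tau at 20 μM in sodium acetate buffer. Fibril formation was read by thioflavin-T fluorescence. IC50 came from sigmoidal fitting of concentration-response data, each concentration in triplicate. Values are from a single fit, or the mean of 2 or more analyses where marked.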
# [3] = Plasma concentration in B6C3F1 mouse at 5 mg/kg, ip at 1 hr; format: ADME, organism-based; parameters: dose 5 mg/kg, route intraperitoneal
# In short: (§3)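 Single i.p. dose of 5 mg/kg, sacrifice 1 h later. Perfused brain hemispheres were homogenized in 10 mM ammonium acetate pH 5.7 (50% w/v). EDTA plasma was taken. Brain homogenate or plasma was extracted with acetonitrile and analysed by LC-MS/MS (MRM) against matrix standard curves. Brain-to-plasma ratio was taken from total levels.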
# [4] = Inhibition of heparin-induced alexa red-labelled tau K18PL mutant aggregation after 6 hrs by thioflavin-T fluorescence assay; parameters: species or system Homo sapiens; in short: as §2
# Mus musculus [5] = assay: Toxicity in B6C3F1 mouse assessed as mild and transient lethargy at 100 mg/kg, po; format: organism-based; parameters: dose 100 mg/kg, route oral; settings: in vivo
# Mus musculus [6] = assay: Toxicity in B6C3F1 mouse assessed as change in kidney weight at 50 mg/kg, po administered in water qd for 1 month; format: organism-based; parameters: dose 50 mg/kg, route oral; settings: in vivo; in short: as §1
# Mus musculus [7] = assay: Toxicity in B6C3F1 mouse assessed as adverse effects at 50 mg/kg, po administered qd for 1 month; format: organism-based; parameters: dose 50 mg/kg, route oral; settings: in vivo; in short: as §1
# Plasma [8] = assay: Free AUC (0.5 to 16 hrs) in B6C3F1 mouse plasma at 5 mg/kg, ip; format: ADME, organism-based; parameters: dose 5 mg/kg, route intraperitoneal; settings: in vivo
# In short: (§4)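 Mice given 5 mg/kg i.p. (n = 3 per time point) and sacrificed at times from 0.5 to 16 h after dosing. Perfused brain hemispheres were homogenized in 10 mM ammonium acetate pH 5.7 (50% w/v). Plasma came from EDTA blood. Samples were extracted with acetonitrile and quantified by LC-MS/MS (MRM, positive ESI) against matrix standard curves by linear regression.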
# [9] = AUC (0.5 to 16 hrs) in B6C3F1 mouse plasma at 5 mg/kg, ip; format: ADME, organism-based; parameters: time 0.5-16 hr, dose 5 mg/kg, route intraperitoneal; in short: as §4
# Mus musculus [10] = assay: Toxicity in B6C3F1 mouse assessed as change in lymphocyte count at 50 mg/kg, po administered in water qd for 1 month; format: organism-based; parameters: dose 50 mg/kg, route oral; settings: in vivo; in short: as §1
# Brain [11] = assay: Fraction unbound in mouse brain homogenate at 1 uM after 5 hrs by equilibrium dialysis; format: ADME, tissue-based
# In short: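 Rapid equilibrium dialysis. Compound at 1 μM in mouse plasma or brain homogenate, each diluted threefold with 100 mM sodium phosphate pH 7.4. Triplicate samples dialysed against the same buffer for 5 h at 37 °C with shaking. Both sides were matrix-matched, extracted with acetonitrile and run by LC-MS/MS. fu is buffer response over sample response; brain fu was corrected for tissue dilution.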
# Mus musculus [12] = assay: Toxicity in B6C3F1 mouse assessed as change in RBC count at 50 mg/kg, po administered in water qd for 1 month; format: organism-based; parameters: dose 50 mg/kg, route oral; settings: in vivo; in short: as §1
# [13] = Drug uptake in B6C3F1 mouse brain at 5 mg/kg, ip after 1 hr; format: ADME, organism-based; parameters: dose 5 mg/kg, route intraperitoneal; settings: B6C3F1, mouse, brain, read-out: Drug uptake; in short: as §3
# Homo sapiens [14] = organism: Homo sapiens; assay: Inhibition of heparin-induced tau K18PL mutant aggregation assessed as soluble tau fragment level at 50 uM after 5 days by SDS-PAGE analysis
# In short: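 Secondary centrifugation assay. Heparin-induced K18 P301L tau fibrillization mixtures with compound at 50 μM were centrifuged. Soluble and insoluble fractions were analysed by SDS-PAGE to give the percentage of tau remaining soluble.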
# [15] = Ratio of drug level in brain to plasma in B6C3F1 mouse at 5 mg/kg, ip after 16 hrs; format: ADME, organism-based; parameters: dose 5 mg/kg, route intraperitoneal; settings: read-out: BPR; in short: as §4
# [16] = Ratio of unbound fraction in brain to plasma in B6C3F1 mouse at 5 mg/kg, ip after 16 hrs; format: ADME, organism-based; parameters: dose 5 mg/kg, route intraperitoneal; settings: in vivo; in short: as §4
# Mus musculus [17] = assay: Toxicity in B6C3F1 mouse assessed as change in WBC count at 50 mg/kg, po administered in water qd for 1 month; format: organism-based; parameters: dose 50 mg/kg, route oral; settings: in vivo; in short: as §1
# Mus musculus [18] = assay: Toxicity in B6C3F1 mouse assessed as adverse effects up to 100 mg/kg, po; format: organism-based; parameters: dose 100 mg/kg, route oral; settings: in vivo
# [19] = Oral bioavailability in B6C3F1 mouse at 10 mg/kg at 1 hr; format: ADME, organism-based; settings: in vivo
# Mus musculus [20] = assay: Toxicity in B6C3F1 mouse assessed as change in heart weight at 50 mg/kg, po administered in water qd for 1 month; format: organism-based; parameters: dose 50 mg/kg, route oral; settings: in vivo; in short: as §1
# [21] = Half life in B6C3F1 mouse plasma at 5 mg/kg, ip after 16 hrs; format: ADME, organism-based; parameters: dose 5 mg/kg, route intraperitoneal; in short: as §4
# [22] = Drug uptake in B6C3F1 mouse brain at 50 mg/kg, po administered qd in drinking water for 3 days; format: ADME, organism-based; parameters: dose 50 mg/kg, route oral; settings: read-out: Drug uptake
# In short: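 Brain levels were measured after 3 days. Perfused brain hemispheres were homogenized in 10 mM ammonium acetate, pH 5.7 (50% w/v), extracted with acetonitrile, and analysed by LC-MS/MS (MRM) against brain-homogenate standard curves. Free level was calculated from the equilibrium-dialysis brain unbound fraction.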
# [23] = Plasma concentration in B6C3F1 mouse at 10 mg/kg, po at 1 hr; format: ADME, organism-based; parameters: dose 10 mg/kg, route oral
# Brain [24] = assay: Clearance in B6C3F1 mouse brain at 5 mg/kg, ip after 16 hrs; format: ADME, organism-based; parameters: dose 5 mg/kg, route intraperitoneal; settings: in vivo; in short: as §4
# Mus musculus [25] = assay: Toxicity in B6C3F1 mouse assessed as change in spleen weight at 50 mg/kg, po administered in water qd for 1 month; format: organism-based; parameters: dose 50 mg/kg, route oral; settings: in vivo; in short: as §1
# [26] = Clearance in B6C3F1 mouse plasma at 5 mg/kg, ip after 16 hrs; format: ADME, organism-based; parameters: dose 5 mg/kg, route intraperitoneal; in short: as §4
# Mus musculus [27] = assay: Ratio of drug level in brain to plasma in B6C3F1 mouse at 5 mg/kg, ip after 1 hr
# Mus musculus [28] = assay: Toxicity in B6C3F1 mouse assessed as change in liver weight at 50 mg/kg, po administered in water qd for 1 month; format: organism-based; parameters: dose 50 mg/kg, route oral; settings: in vivo; in short: as §1
# Mus musculus [29] = assay: Toxicity in B6C3F1 mouse assessed as body weight loss at 50 mg/kg, po administered in water qd for 1 month relative to control; format: organism-based; parameters: dose 50 mg/kg, route oral; settings: in vivo; in short: as §1
# Mus musculus [30] = assay: Toxicity in B6C3F1 mouse assessed as change in brain weight at 50 mg/kg, po administered in water qd for 1 month; format: organism-based; parameters: dose 50 mg/kg, route oral; settings: in vivo; in short: as §1
# [31] = Drug uptake in B6C3F1 mouse plasma at 5 mg/kg, ip after 1 hr; format: ADME, organism-based; parameters: dose 5 mg/kg, route intraperitoneal; settings: B6C3F1, mouse, plasma; in short: as §3
# Mus musculus [32] = assay: Toxicity in B6C3F1 mouse assessed as adverse event at 50 mg/kg, po administered in water qd for 1 month; format: organism-based; parameters: dose 50 mg/kg, route oral; settings: in vivo; in short: as §1
# [33] = AUC (0.5 to 16 hrs) in B6C3F1 mouse brain at 5 mg/kg, ip; format: ADME, organism-based; parameters: time 0.5-16 hr, dose 5 mg/kg, route intraperitoneal; in short: as §4
# Plasma [34] = assay: Volume of distribution in B6C3F1 mouse plasma at 5 mg/kg, ip after 16 hrs; format: ADME, organism-based; parameters: dose 5 mg/kg, route intraperitoneal; settings: in vivo; in short: as §4
# Brain [35] = assay: Free AUC (0.5 to 16 hrs) in B6C3F1 mouse brain at 5 mg/kg, ip; format: ADME, organism-based; parameters: dose 5 mg/kg, route intraperitoneal; settings: in vivo; in short: as §4
structure (smiles),measurement,setting,value
Nc1scc2c(C(=O)NC3CC3)nn(-c3ccc(F)cc3)c(=O)c12,Activity,Mus musculus [1],Non-toxic
same,Imax,Homo sapiens [2],88%
same,concentration at 1 h,[3],610 ng/mL
same,pIC50,[4],5.60
same,Activity,Mus musculus [5],Toxic
same,Activity,Mus musculus [6],Non-toxic
same,Activity,Mus musculus [7],Non-toxic
same,fAUC,Plasma [8],162 ng·h/mL
same,AUC(0-t),[9],2350 ng·h/mL
same,Activity,Mus musculus [10],Non-toxic
same,Fu,Brain [11],4.3%
same,Activity,Mus musculus [12],Non-toxic
same,concentration at 1 h,[13],670 ng/g
same,inhibition,Homo sapiens [14],78%
same,Kp at 16 h,[15],1.9
same,BPR,[16],1.2
same,Activity,Mus musculus [17],Non-toxic
same,Activity,Mus musculus [18],Non-toxic
same,bioavailability,[19],60%
same,Activity,Mus musculus [20],Non-toxic
same,half-life,[21],2.2 h
same,concentration at 72 h,[22],139 nM
same,concentration at 1 h,[23],832 ng/mL
same,CL,Brain [24],50 mL/h
same,Activity,Mus musculus [25],Non-toxic
same,CL/F,[26],1.31 mL/min
same,BPR,Mus musculus [27],1.09
same,Activity,Mus musculus [28],Non-toxic
same,Activity,Mus musculus [29],Non-toxic
same,Activity,Mus musculus [30],Non-toxic
same,concentration at 1 h,[31],610 ng/mL
same,Activity,Mus musculus [32],Non-toxic
same,AUC(0-t),[33],4510 ng·h/mL
same,Vd,Plasma [34],246 mL
same,fAUC,Brain [35],195 ng·h/mL
